Screening data from PubChem BioAssay.
GSTO1 inh: blocks human GSTO1 in RBBP9 counter-screen; recombinant GSTO1, activity-based probe fluorescence polarization; 300,000 tested, 1.1% active; inhibition, % at 5.96 µM; AID 1974;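 active = inhibition above the campaign mean inhibition plus 3 SD, cut at about 35% in these data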
Target sequence (P78417 whole entry, looked up): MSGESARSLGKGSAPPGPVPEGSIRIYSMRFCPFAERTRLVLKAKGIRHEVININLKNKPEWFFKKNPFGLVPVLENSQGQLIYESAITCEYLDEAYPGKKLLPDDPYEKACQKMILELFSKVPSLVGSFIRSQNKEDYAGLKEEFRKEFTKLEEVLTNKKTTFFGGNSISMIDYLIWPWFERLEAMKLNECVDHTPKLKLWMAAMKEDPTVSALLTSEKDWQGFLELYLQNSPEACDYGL
UBC13 polyUb: inhibitors of human UBC13 polyubiquitin chain formation. P61088. TR-FRET. inhibition, % at 20 µM. 330,000 tested, 0.47% active. AID 485273; in the data active = inhibition above about 45%, passing the limit was not always enough
Target sequence (P61088 whole entry, looked up): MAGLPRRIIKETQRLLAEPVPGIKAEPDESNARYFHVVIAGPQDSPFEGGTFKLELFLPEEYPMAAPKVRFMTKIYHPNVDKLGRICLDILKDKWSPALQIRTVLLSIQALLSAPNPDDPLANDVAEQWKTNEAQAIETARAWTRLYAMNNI
Apaf1 inhib: human Apaf-1 inhibition; 330,000 tested, 0.71% active; reconstituted apoptosome caspase-3 activity, DEVD-Rh110 fluorescence; inhibition, % at 20 µM; AID 489030; active = inhibition of at least 40% at 20 µM
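Medium: Hepes buffer, pH 7.5 / System: biochemical Apaf-1 apoptosome reconstitution / Measured by: Rh110 fluorescence, excitation 480 nm, emission 540 nm / Times: compound with Apaf-1, dATP, procaspase-3 30 min, then 50 min reaction, room temperature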
PAD4 inh: inhibitors of human PAD4 | recombinant PAD4, RCA probe fluorescence polarization | inhibition, % at 6.36 µM | 330,000 tested, 0.41% active;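 active = percent inhibition above a cutoff equal to the mean of all tested compounds plus 3 SD, cut at about 15% in these data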
Rin1-Abl PPI inh: inhibitors of human Rin1-Abl protein interaction | P00519+Q13671 | TR-FRET Rin1/Abl binding, biochemical | inhibition, % at 7.35 µM | 360,000 tested, 0.4% active | AID 588664; in the data active = inhibition above about 5%, passing the limit was not always enough
UBC9 SUMO inh: blocks human SUMOylation mediated by UBC9; P63279; HTRF SUMOylation assay, SAE1/SAE2 + UBC9, in vitro; inhibition, % at 35 µM; 290,000 tested, 0.36% active; in the data active = inhibition above about 50%, passing the limit was not always enough
Casp3 UBC13 ctr: caspase-3 inhibition (UBC13 counter-screen); shares compounds with UBC13 polyUb; AID 488856; 1,400 tested, 4% active; Recombinant caspase-3, Caspase-Glo 3/7 luminescence, 60 min; inhibition, % at 20 µM;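 active = mean inhibition across replicates above about 26%, limit read from the data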
Target sequence (P42574 whole entry, looked up): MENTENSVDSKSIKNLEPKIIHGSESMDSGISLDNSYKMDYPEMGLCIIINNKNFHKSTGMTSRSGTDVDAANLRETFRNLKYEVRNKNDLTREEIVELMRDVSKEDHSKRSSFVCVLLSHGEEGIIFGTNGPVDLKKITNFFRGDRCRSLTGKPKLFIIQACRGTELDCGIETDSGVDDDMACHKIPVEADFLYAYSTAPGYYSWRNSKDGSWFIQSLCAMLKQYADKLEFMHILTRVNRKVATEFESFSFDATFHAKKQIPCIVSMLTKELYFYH
UBC13 conf: human UBC13 polyubiquitin inhibition, confirmed; shares compounds with UBC13 polyUb; UBC13 polyubiquitination, TR-FRET, biochemical; inhibition, % at 10 µM; 1,400 tested, 68% active; AID 488859; in the data active = inhibition above about 45%
Apaf-1 inh conf: Apaf-1 inhibition, single-dose confirmed; shares compounds with Apaf1 inhib; reconstituted apoptosome, caspase-3 DEVD-Rh110 fluorescence; inhibition, % at 20 µM; 1,800 tested, 25% active; AID 504614;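 active = mean inhibition of at least 40% at 20 µM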
Rh110 interf inh: interferes with Rh110 fluorescence, flagging false Apaf-1 inhibitors. shares compounds with Apaf1 inhib. Rh110 fluorescence interference, quenched caspase reaction. activation (fluorescence interference), % at 20 µM. 1,800 tested, under 10 active. AID 504615;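 active = signal rise of 40% or more at 20 µM, treated as a fluorescence artifact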
Fluor interf inh: counter-screen for Apaf-1 inhibitors: fluorescence interference, dose response | shares compounds with Apaf1 inhib | fluorescence interference counterscreen, Apaf-1 assay format | IC50, µM | 460 tested, under 10 active | AID 588538; call rule not given here
Each line names hits and unclear results; the compound was inactive in the other large screens (follow-up assays come after a bar, where shown). Most compounds without a hit are left out; they make up all but 2.2% or so of the library.

CC(=O)c1ccc(Sc2ccc(C(C)=O)cc2)cc1	UBC13 polyUb 45.0 | Casp3 UBC13 ctr inactive | UBC13 conf inactive
CC(C)COCC(CN(Cc1ccccc1)c1ccccc1)N1CCCC1 (configuration not stated)	UBC13 polyUb 49, Apaf1 inhib 49 | Casp3 UBC13 ctr inactive | UBC13 conf inactive | Apaf-1 inh conf inactive | Rh110 interf inh inactive
Nc1c(N(Cc2ccccc2)C(=O)COc2ccc([N+](=O)[O-])cc2)c(=O)[nH]c(=O)n1Cc1ccccc1	none (no result: GSTO1 inh, UBC13 polyUb, Apaf1 inhib, PAD4 inh, UBC9 SUMO inh)
O=C(CSc1ccc2c(c1)OCCO2)Nc1ncccc1O	none (no result: UBC9 SUMO inh)
c1ccc(C[C@H]2CN=C(Nc3ccccc3)N2CCCC2CCCCC2)cc1	UBC13 polyUb 48, Apaf1 inhib 47 (no result: GSTO1 inh, UBC9 SUMO inh) | Casp3 UBC13 ctr inactive | UBC13 conf inactive | Apaf-1 inh conf inactive | Rh110 interf inh inactive
COc1ccc(/C=N/NC(=O)CSCc2ccc([N+](=O)[O-])cc2)cc1OC	UBC13 polyUb 79 | Casp3 UBC13 ctr inactive | UBC13 conf 71
CN1CCN(CC(=O)N2CCn3c4c(c5cc(C6CCCCC6)ccc53)CCCC42)CC1 (configuration not stated)	UBC13 polyUb 90, Apaf1 inhib 58 | Casp3 UBC13 ctr inactive | UBC13 conf 103 | Apaf-1 inh conf inactive | Rh110 interf inh inactive
COc1ccccc1NC(=O)c1cc(S(=O)(=O)NCc2ccccc2)ccc1F	UBC13 polyUb 63 | Casp3 UBC13 ctr inactive | UBC13 conf 75
CCOC(=O)N1CCN(S(=O)(=O)N2CCCC(C(=O)NC(C)c3ccccc3)C2)CC1 (configuration not stated)	none
CCCCCc1cc(=O)oc2c(C(CCN3CCCC3)c3ccc(N(C)C)cc3)c(OC)cc(OC)c12 (configuration not stated)	UBC13 polyUb 82, Apaf1 inhib 45 | Casp3 UBC13 ctr inactive | UBC13 conf inactive | Apaf-1 inh conf inactive | Rh110 interf inh inactive
Cc1cc(C)c(C(=O)C(C)OC(=O)Cn2cnc3c2c(=O)n(C)c(=O)n3C)cc1C (configuration not stated)	none (no result: UBC9 SUMO inh)
COc1ccc(OCC(O)CN2CCC(CN3C(=O)c4cccc5cccc(c45)C3=O)CC2)cc1 (configuration not stated)	none (no result: UBC9 SUMO inh)
NC(=O)C1(NC2CCCCC2)CCN(Cc2ccccc2)CC1	none (no result: GSTO1 inh, UBC13 polyUb, Apaf1 inhib, PAD4 inh, UBC9 SUMO inh)
CC/C(=C(\c1ccc(O)cc1)c1ccc(OCCN(C)C)cc1)c1ccccc1	UBC13 polyUb 79, Apaf1 inhib 65 | Casp3 UBC13 ctr inactive | UBC13 conf 55 | Apaf-1 inh conf inactive | Rh110 interf inh inactive
FC(F)(F)c1cc(CCN2CCNC[C@@H]2c2ccccc2)cc(C(F)(F)F)c1	UBC13 polyUb 66, Apaf1 inhib 61 (no result: GSTO1 inh, UBC9 SUMO inh) | Casp3 UBC13 ctr inactive | UBC13 conf 62 | Apaf-1 inh conf inactive | Rh110 interf inh inactive
CCCN1CCN(CCCNC(=O)c2cc3c(s2)-c2c(C)cccc2OC3)CC1	UBC13 polyUb 48.6 | Casp3 UBC13 ctr inactive | UBC13 conf 57.0
O=C(COC(=O)c1ccc(Cl)nc1)Nc1cc(S(=O)(=O)N2CCOCC2)ccc1Cl	none (no result: GSTO1 inh, UBC9 SUMO inh)
Cc1ccc(-c2noc(CCC(=O)NCCN3CCN(Cc4ccccc4)CC3)n2)cc1	none
COc1cc(/C=C2/C(=O)N(c3ccc(C)c(C)c3)N=C2C)cc([N+](=O)[O-])c1O	none
Cc1ccc(S(=O)(=O)NCc2ccccc2)cc1C(=O)N1CCCCC1	none
COc1cccc(OCC(O)CN2CCN(CCN3C(=O)c4cccc5cccc(c45)C3=O)CC2)c1 (configuration not stated)	UBC13 polyUb 61 | Casp3 UBC13 ctr inactive | UBC13 conf 63
CC1=C(C(=O)Nc2cc(C(=O)N3CCN(c4cccc(C)c4C)CC3)ccc2C)SCCO1	none
C#CCOCCOCCOCCNc1nc(N2CCN(C(=O)CCCCCCCCCCNC(=O)[C@@H](CCC(=O)O)n3cc(CCCCCN)nn3)CC2)nc(N2CCN(C(=O)CCCCCCCCCCNC(=O)[C@H](CO)n3cc(CCCCCN)nn3)CC2)n1	UBC13 polyUb 102, Apaf1 inhib 54 (no result: UBC9 SUMO inh) | Casp3 UBC13 ctr inactive | UBC13 conf 74
O=C(NCCN1CCN(c2ccccc2)CC1)c1ccc2c(c1)[nH]c(=S)n1c3ccccc3nc21	UBC13 polyUb 46.6 | Casp3 UBC13 ctr inactive | UBC13 conf inconclusive
Cc1ccc(CN2CC(N3CCCC3)CS2(=O)=O)cc1 (configuration not stated)	none (no result: GSTO1 inh, UBC13 polyUb, Apaf1 inhib, PAD4 inh, UBC9 SUMO inh)
CC[C@H]1CN2CCc3cc(OC)c(OC)cc3C2C[C@@H]1C[C@H]1NCCc2cc(OC)c(OC)cc21 (some centres not stated)	UBC13 polyUb 53 (no result: UBC9 SUMO inh) | Casp3 UBC13 ctr inactive | UBC13 conf inactive
O=C(CSc1nnc(-c2ccccn2)n1Cc1ccco1)c1ccccc1	none
Cc1ccccc1-n1c(SCC(=O)N2CCN(c3ccccn3)CC2)nnc1N1CCOCC1	none (no result: GSTO1 inh, UBC9 SUMO inh)
CCCCCc1cc(=O)oc2c(C(CCN3CCCC(C)C3)c3ccc(OC)cc3)c(OC)cc(OC)c12 (configuration not stated)	UBC13 polyUb 65, Apaf1 inhib 66 | Casp3 UBC13 ctr inactive | UBC13 conf 53 | Apaf-1 inh conf inactive | Rh110 interf inh inactive
CC1CCN(Cc2c(O)ccc3c2O/C(=C\c2ccco2)C3=O)CC1	none
Cc1cccc(C(=O)Oc2ccc(/C=N/NC(=O)Cc3ccc([N+](=O)[O-])cc3)cc2)c1	UBC13 polyUb 86 | Casp3 UBC13 ctr inactive | UBC13 conf 61
